Experimental data pooled from the literature.
Protocols differ between the studies behind these lines.
Target: RAC-alpha serine/threonine-protein kinase (AKT1, Homo sapiens, UniProt P31749)

Cn1c(=O)n(-c2ccc(C(C)(C)C#N)cc2)c2c3cc(-c4cnc5ccccc5c4)ccc3ncc21
remaining activity (enzyme activity, inhibitor; 10 µM): 126%

Cc1ccc(C(=O)NCc2ccsc2)cc1C#Cc1cn(C(C)C)c2ncnc(N)c12
activity vs control (enzyme activity, inhibitor; 1 µM): 94%

Cc1ccc(C(=O)Nc2ccc(CN3CCN(C)CC3)c(C(F)(F)F)c2)cc1C#Cc1cnc2cccnn12
remaining activity (enzyme activity, inhibitor; 23.5 nM): 65%

COc1cc(-c2cn(C3CCc4c(F)cccc4N(CC(F)(F)F)C3=O)nn2)ccc1-n1cnc(C)c1 (centres unmarked)
remaining binding (cell-free assay, competition with immobilised ligand; 1 µM): 96%

COc1cc(F)ccc1-c1ncnc(Nc2cccc(C[S@](C)(=N)=O)c2)n1
activity vs control (enzyme activity, inhibitor; 10 µM): 108%

CNC(=O)Nc1ccc2c(c1)[C@@]1(CC2)OC(=O)N(CC(=O)N(Cc2ccc(F)cc2)[C@@H](C)C(F)(F)F)C1=O
remaining binding (cell-free assay, competition with immobilised ligand; 1 µM): 77%

O=C(CSc1nc2nccnc2c(=O)n1CCc1ccccc1)Nc1nccs1
inhibition (enzyme activity, inhibitor; 10 µM): 4%

CNc1cccc2cc(C(=O)Nc3ccc(C(=O)O)cc3)c(=O)[nH]c12
inhibition (enzyme activity, inhibitor; 10 µM): 2.2%

COc1cc(Nc2cnc(C#N)c(O[C@H](C)CN(C)C)n2)ncc1-c1cnn(C)c1
remaining activity (enzyme activity, inhibitor, radiometric; 10 µM): 87%

FC(F)(F)Oc1cccc(-c2cnc3ccc(-c4ccncc4)nn23)c1
activity vs control (enzyme activity, inhibitor, radiometric; 5 µM): 104%

CNCc1ccccc1-c1csc([C@@H](C)Nc2nc(C)nc3cc(OC)c(OC)cc23)c1
remaining binding (cell-free assay, competition with immobilised ligand; 1 µM): 100%

COc1cc(/C=C/C(=O)CC(=O)/C=C/c2ccc(O)c(OC)c2)ccc1O
activity vs control (enzyme activity, inhibitor; 1 µM): 102%

O=S(=O)(NCCNC/C=C/c1ccc(Br)cc1)c1cccc2cnccc12
remaining signal (cell-free assay; 0.5 µM): 41.6%

CN(C)C(=O)Cn1cc(-c2nc([C@@](C)(c3ccc(-c4cnc(N)nc4)cc3)C3CC3)no2)cn1
remaining binding (cell-free assay, competition with immobilised ligand; 1 µM): 94%

Cc1ccc(Nc2nccc(N(C)c3ccc4c(C)n(C)nc4c3)n2)cc1S(N)(=O)=O
inhibition (enzyme activity, inhibitor; 0.3 µM): -7%

CCN(CC)CCNC(=O)c1c(C)[nH]c(/C=C2\C(=O)Nc3ccc(F)cc32)c1C
remaining signal (cell-free assay; 0.5 µM): 105%

Cc1nc(C2CCN(C(=O)c3ccc(OC(F)(F)F)cc3N)CC2)c2ncc(N3CCN(C)CC3)cc2n1
remaining binding (cell-free assay, competition with immobilised ligand; 1 µM): 100%

CN(C)C1CCN(CC#Cc2nn(C3CCCC3)c3nc(NCc4ccccc4)ncc23)C1 (centres unmarked)
inhibition (enzyme activity, inhibitor, FRET; 1 µM): 5%

Cn1cnc(Br)c1C1=CN(c2ncnc3[nH]cnc23)CCS1
inhibition (enzyme activity, inhibitor, radiometric; 2 µM): 84.3%

O=C(N1CCS(=O)(=O)CC1)N1C[C@H](c2ccc(OC(F)(F)F)cc2)C[C@H](c2nc(C3CC3)no2)C1
remaining binding (cell-free assay, competition with immobilised ligand; 1 µM): 96%
